Molecules are shown by their SMILES. Converted amounts (≈) assume the structure as drawn. Some results are limits rather than exact numbers.

For data set [1], the system named is S. pneumoniae ATCC 49619. The data set can be described thus: MIC by broth microdilution. Format: cell-based, Streptococcus pneumoniae. To be noted: S. pneumoniae ATCC 49619, broth microdilution, 20 h at 37 °C. (In broth dilution the organism is exposed to a series of concentrations in liquid medium.)
The test system of data set [2] is human erythrocytes. The data set can be described thus: In vitro hemolysis assay. Format: cell-based. To be noted: 0.1, 1, and 10 μg/mL, 37 °C, 45 min, PBS pH 7.4. In outline: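 Human whole-blood erythrocytes were pelleted at 500g, 4 °C, 5 min, washed in 150 mM NaCl, resuspended in PBS pH 7.4 and diluted 40×. They were mixed 4:1 with drug solution in PBS containing 0.5% DMSO, giving final 0.1, 1 or 10 μg/mL, and held 45 min at 37 °C (n = 6). Controls were 1% v/v Triton X-100 and PBS. After spinning at 500g for 10 min, supernatant A540 was read and % lysis was normalized to the controls.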

The test system of data set [3] is RNAP holoenzyme. To be noted: cited from earlier work.
Data set [4] concerns the target E. coli core RNAP with σ^70 (Escherichia coli, UniProt P0A8T7). The data set can be described thus: In vitro transcription initiation assay. Format: biochemical. Conditions: σ^70, λ PR promoter template, 26-mer RNA.
The test system of data set [5] is S. aureus. The data set can be described thus: Time-kill kinetics, S. aureus. Format: cell-based, Staphylococcus aureus. To be noted: over 6 h, even at 16 MIC. In outline:
(§1)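 S. aureus was grown in MHB; S. agalactiae and S. pneumoniae in BHI with 5% CO₂. Incubation was 37 °C, 200 rpm. Samples taken at 0, 2, 4 and 6 h were serially diluted 10-fold and plated. CFU/mL was counted after overnight incubation at 37 °C, 5% CO₂. Triplicates.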

In data set [6] the test system is S. agalactiae (GBS). The data set can be described thus: Time-kill kinetics, S. agalactiae. Format: cell-based, Streptococcus agalactiae. To be noted: over 6 h, even at 16 MIC. The procedure, abridged:
as §1

Data set [7] concerns S. pneumoniae. The data set can be described thus: Time-kill kinetics, S. pneumoniae. Format: cell-based, Streptococcus pneumoniae. In outline:
as §1

Data set [8] relates to S. pneumoniae ATP production. The data set can be described thus: ATP production of S. pneumoniae cells. Format: cell-based, Streptococcus pneumoniae. To be noted: at 1/4 MIC.
In data set [9] the test system is pneumolysin. The data set can be described thus: Pneumolysin secretion, Western blot of culture supernatant. Format: cell-based, Streptococcus pneumoniae. Conditions: overnight culture of S. pneumoniae at 1/2 and 1/4 MIC, versus drug-free control. The procedure, abridged:
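S. pneumoniae cultured overnight in BHI without agitation, with or without serially diluted test compound; rifampicin and ceftriaxone controls at 2–0.002 μg/mL; 16–20 h. […] Western blot on PVDF, 5% milk/TBST block, rabbit polyclonal anti-pneumolysin 1:1000, overnight at 4 °C.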

Data set [10] deals with S. aureus ATCC 29213 cells. The data set can be described thus: Cell content quantification of major macromolecules. To be noted: S. aureus ATCC 29213, 1/4 and 1/8 MIC, versus no-drug control. Format: cell-based, Staphylococcus aureus. In outline: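 A master culture of S. aureus ATCC 29213 was inoculated at OD₆₀₀ 0.1 and grown at 37 °C, 200 rpm to OD₆₀₀ 0.2. It was then split into aliquots with test compound or rifampicin at 1/4 and 1/8 MIC, plus an untreated aliquot. Cells were harvested at OD₆₀₀ 0.6 with volumes normalized, then pelleted. DNA, RNA and protein were kit-extracted. DNA and RNA were measured by Qubit BR fluorometric assays and protein by BCA. Triplicates.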

Data set [11] concerns B. subtilis BS1048 (RNAP β′-GFP). The data set can be described thus: Confocal microscopy of RNAP-GFP localization. Format: cell-based, Bacillus subtilis. To be noted: B. subtilis BS1048, at 1/2 MIC, 15 min. The procedure, abridged:
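2.5 μL culture placed on fresh 1.2% agarose pad under coverslip; imaged by confocal microscopy (63×/1.3 oil objective, mercury metal halide lamp).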

Data set [12] deals with Gram-positive pathogens. The data set can be described thus: MIC against other Gram-positive pathogens. Format: cell-based. The procedure, abridged:
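Broth microdilution followed CLSI, in cation-adjusted Mueller–Hinton broth or BHI where indicated. Twofold dilutions ran from 256 to 0.5 μg/mL, with inoculum ~5 × 10⁵ CFU/mL and 20 h incubation at 37 °C. Panel strains were ATCC Gram-positive strains (Enterococcus, S. aureus, streptococci, staphylococci). MIC was the lowest concentration with no visible growth. At least duplicates.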

A short description of data set [13]: Solubility under the conditions of the CH–σ assay. Format: physicochemical. Conditions: conditions of the CH–σ protein complementation assay.

Chain of E. coli core RNAP with σ^70 (P0A7Z4 whole entry): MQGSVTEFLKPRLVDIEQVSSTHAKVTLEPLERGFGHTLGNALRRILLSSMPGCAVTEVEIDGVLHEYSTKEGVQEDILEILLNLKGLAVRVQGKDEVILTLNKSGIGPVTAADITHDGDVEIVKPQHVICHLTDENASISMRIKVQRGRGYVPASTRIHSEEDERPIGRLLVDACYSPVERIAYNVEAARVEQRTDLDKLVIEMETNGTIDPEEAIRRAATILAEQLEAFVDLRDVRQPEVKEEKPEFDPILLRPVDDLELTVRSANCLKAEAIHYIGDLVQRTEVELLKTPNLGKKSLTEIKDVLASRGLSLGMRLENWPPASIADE
Chain of E. coli core RNAP with σ^70 (P0A8T7 whole entry): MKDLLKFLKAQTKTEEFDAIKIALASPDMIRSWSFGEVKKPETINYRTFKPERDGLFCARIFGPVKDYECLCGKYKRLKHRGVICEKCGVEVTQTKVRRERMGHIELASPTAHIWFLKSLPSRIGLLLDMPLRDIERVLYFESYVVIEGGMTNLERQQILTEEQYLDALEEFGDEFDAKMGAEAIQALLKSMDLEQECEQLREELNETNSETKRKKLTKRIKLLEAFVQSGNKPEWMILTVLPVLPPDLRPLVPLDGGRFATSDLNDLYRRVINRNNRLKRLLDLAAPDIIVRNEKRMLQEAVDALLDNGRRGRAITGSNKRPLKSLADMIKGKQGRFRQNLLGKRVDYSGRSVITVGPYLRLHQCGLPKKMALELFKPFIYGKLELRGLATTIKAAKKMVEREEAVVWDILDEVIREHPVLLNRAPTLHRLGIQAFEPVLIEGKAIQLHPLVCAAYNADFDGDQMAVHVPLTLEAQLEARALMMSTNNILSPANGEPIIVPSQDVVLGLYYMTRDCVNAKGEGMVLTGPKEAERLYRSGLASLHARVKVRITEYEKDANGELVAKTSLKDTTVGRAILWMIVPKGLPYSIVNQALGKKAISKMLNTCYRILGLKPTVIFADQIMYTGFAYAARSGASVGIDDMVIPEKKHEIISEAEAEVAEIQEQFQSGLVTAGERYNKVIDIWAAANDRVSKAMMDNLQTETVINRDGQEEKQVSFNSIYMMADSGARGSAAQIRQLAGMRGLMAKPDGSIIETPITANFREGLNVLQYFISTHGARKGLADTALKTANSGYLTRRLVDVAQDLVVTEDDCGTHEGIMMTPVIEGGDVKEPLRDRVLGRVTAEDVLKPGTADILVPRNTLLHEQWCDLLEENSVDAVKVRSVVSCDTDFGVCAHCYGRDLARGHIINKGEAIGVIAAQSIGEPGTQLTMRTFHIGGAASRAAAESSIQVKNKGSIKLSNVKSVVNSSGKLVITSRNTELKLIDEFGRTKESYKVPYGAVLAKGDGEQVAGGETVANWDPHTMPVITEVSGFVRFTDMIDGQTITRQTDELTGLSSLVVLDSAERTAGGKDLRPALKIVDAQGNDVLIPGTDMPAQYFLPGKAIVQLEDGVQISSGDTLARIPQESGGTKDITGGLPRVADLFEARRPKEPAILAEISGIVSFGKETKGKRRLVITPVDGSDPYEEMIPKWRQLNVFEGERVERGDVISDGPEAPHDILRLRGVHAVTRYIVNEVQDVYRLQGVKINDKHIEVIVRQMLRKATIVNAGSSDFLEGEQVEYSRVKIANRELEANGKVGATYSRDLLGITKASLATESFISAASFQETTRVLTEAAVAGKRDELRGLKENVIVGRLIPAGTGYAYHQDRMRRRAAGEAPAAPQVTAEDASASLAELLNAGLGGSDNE
Chain of E. coli core RNAP with σ^70 (P0A800 whole entry, further chain): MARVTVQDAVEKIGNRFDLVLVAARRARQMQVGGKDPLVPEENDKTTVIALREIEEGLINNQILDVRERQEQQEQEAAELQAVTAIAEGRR
Chain of E. coli core RNAP with σ^70 (P0A8V2 whole entry, further chain): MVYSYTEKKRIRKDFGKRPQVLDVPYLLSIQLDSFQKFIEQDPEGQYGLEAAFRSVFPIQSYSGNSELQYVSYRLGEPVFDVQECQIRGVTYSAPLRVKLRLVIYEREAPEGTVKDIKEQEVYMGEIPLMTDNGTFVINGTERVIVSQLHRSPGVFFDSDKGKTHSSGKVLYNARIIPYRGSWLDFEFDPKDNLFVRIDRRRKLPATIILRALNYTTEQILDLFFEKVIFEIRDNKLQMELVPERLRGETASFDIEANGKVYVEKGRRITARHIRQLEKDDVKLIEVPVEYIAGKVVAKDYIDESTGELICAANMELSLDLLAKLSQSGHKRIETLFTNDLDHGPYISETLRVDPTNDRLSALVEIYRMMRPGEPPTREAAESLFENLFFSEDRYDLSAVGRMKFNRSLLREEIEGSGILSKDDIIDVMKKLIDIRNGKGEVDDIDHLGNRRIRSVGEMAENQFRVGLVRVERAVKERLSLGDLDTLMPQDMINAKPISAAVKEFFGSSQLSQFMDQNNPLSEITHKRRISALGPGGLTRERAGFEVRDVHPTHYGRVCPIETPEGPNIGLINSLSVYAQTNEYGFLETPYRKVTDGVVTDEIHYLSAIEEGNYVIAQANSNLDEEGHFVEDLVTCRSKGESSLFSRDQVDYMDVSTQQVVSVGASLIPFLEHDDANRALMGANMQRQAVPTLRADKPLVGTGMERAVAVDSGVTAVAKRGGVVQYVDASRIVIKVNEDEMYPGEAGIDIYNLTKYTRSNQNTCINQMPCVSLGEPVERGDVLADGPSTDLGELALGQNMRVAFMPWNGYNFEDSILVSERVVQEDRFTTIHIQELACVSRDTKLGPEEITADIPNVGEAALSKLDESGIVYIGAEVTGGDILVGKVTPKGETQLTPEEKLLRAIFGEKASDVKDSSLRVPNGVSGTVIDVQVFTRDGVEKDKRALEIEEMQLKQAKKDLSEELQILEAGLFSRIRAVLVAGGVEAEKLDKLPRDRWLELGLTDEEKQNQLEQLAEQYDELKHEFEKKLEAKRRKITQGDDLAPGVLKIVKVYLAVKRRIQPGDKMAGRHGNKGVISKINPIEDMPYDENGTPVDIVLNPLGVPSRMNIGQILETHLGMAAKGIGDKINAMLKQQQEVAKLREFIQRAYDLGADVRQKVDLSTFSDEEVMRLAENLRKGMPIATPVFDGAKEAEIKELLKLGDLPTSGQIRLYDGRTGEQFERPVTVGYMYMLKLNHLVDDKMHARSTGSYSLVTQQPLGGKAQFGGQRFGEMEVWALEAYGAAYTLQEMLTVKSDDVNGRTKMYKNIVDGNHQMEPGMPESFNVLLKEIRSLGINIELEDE

As a reminder, the MIC is the smallest concentration in the dilution series that meets the test's criterion for growth inhibition. Higher therefore signals a less susceptible organism. On to `O=C(Nc1ccccc1C(=O)O)c1ccc(Sc2ccc(Cl)c(Cl)c2)c([N+](=O)[O-])c1` [Compound 41, 2-(4-((3,4-Dichlorophenyl)thio)-3-nitrobenzamido)benzoic Acid], for which the MIC entry in data set [1] is listed as “lost activity completely”.

Consider `O=C(O)c1ccc(Cl)c(NCc2ccc(Sc3ccc(Cl)c(Cl)c3)c([N+](=O)[O-])c2)c1` [Compound 45, 4-Chloro-3-((4-((3,4-dichlorophenyl)thio)-3-nitrobenzyl)amino)-benzoic Acid], for which, in data set [2], the “hemolytic value (% of lysis)” value is on record as below 10%.

For `Nc1ccccc1Sc1ccc(C(=O)c2ccccc2C(=O)O)cc1[N+](=O)[O-]` [Compound 1, 2-(4-((2-Aminophenyl)thio)-3-nitrobenzoyl)benzoic acid], the “RNAP holoenzyme formation and RNA synthesis in vitro” value in data set [3] is listed as “inhibited”.

In the case of `O=C(O)c1ccc(Cl)cc1NCc1ccc(Sc2ccc(Cl)c(Cl)c2)c([N+](=O)[O-])c1` [Compound 54, 4-Chloro-2-((4-((3,4-dichlorophenyl)thio)-3-nitrobenzyl)amino)-benzoic Acid], the “inhibition of transcription (RNA synthesis) in vitro” value in [4] was “much more potent inhibition”. In addition, the time-kill profile result in data set [5], in data set [6] and in [7] (at 1 MIC) was “largely bacteriostatic” in each case. Further, in data set [7] (at higher concentrations (4 and 16 MICs)), the “decrease in cell count” value is listed as “ca. 2 fold log10 decrease”. In data set [8], the ATP production rate result is given as “significant decrease”. Besides, the “pneumolysin levels in culture supernatant” value (shortened to “pneumolysin levels”) in [9] was “substantial decrease”. Further, the “total RNA levels” value in data set [10] is recorded as “reduction”. The “total levels of DNA” value in data set [10] is given as “remained mostly unaffected”. Moreover, the total protein levels entry in data set [10] is recorded as “Reduction”. Also, the RNAP-GFP localization entry in data set [11] was “delocalization of the fluorescence from the nucleoid”. Further, the minimum inhibitory concentration (MIC) in data set [12] is 1 to 2 µg/mL (≈ 2.07 to 4.13 µM). The “solubility under the testing conditions” value in data set [13] is given as “insolubility under the testing conditions”.

`CO/N=C(\C(=O)N[C@@H]1C(=O)N2C(C(=O)O)=C(CSc3nc(=O)c(O)nn3C)CS[C@H]12)c1csc(N)n1` [ceftriaxone]: the “pneumolysin levels” value in data set [9] was “increased”.

`CO[C@H]1/C=C/O[C@@]2(C)Oc3c(C)c(O)c4c(O)c(c(/C=N/N5CCN(C)CC5)c(O)c4c3C2=O)NC(=O)/C(C)=C\C=C\[C@H](C)[C@H](O)[C@@H](C)[C@@H](O)[C@@H](C)[C@H](OC(C)=O)[C@@H]1C` [rifampicin, reference compound]: the “pneumolysin levels” value in data set [9] is reported as “suppressed”. In addition, in [10], the “total RNA levels” value is reported as “reduced” and the “total levels of DNA” value was “remained mostly unaffected”.

On to `O=C(O)c1ccccc1NCc1ccc(Sc2ccc(Cl)c(Cl)c2)c([N+](=O)[O-])c1` [Compound 43, 2-((4-((3,4-Dichlorophenyl)thio)-3-nitrobenzyl)amino)benzoic Acid], for which the “hemolytic value (% of lysis)” value in data set [2] is on record as below 10%.

Regarding `O=C(O)c1ccccc1C(=O)c1ccc(Sc2ccc(Cl)c(Cl)c2)c([N+](=O)[O-])c1` [Compound 13, 2-(4-((3,4-dichlorophenyl)thio)-3-nitrobenzoyl)benzoic acid], the “hemolytic value (% of lysis)” value in [2] was below 10%. Further, in [4], the “inhibition of transcription (RNA synthesis) in vitro” value was “inhibited transcription”.

These data come from PMC8091929 (Journal of medicinal chemistry, 2020).
